The source made the active and inactive calls. The calls are words filed in the database; no cut-off is given here.
How the values were obtained:
Assay type in all cases: cell-based
[1] = target: T1, Dihydroorotate dehydrogenase (quinone), mitochondrial (Homo sapiens, UniProt Q02127); experiment: Inhibition of DHODH in human HEK293 cells transfected with ISRE-luciferase reporter gene assessed as increase in 125 IU/ml IFN-alpha stimulated IFIT5 mRNA expression at 80 uM measured after 16 hrs by RT-qPCR analysis relative to control
T1 sequence (Q02127 whole entry): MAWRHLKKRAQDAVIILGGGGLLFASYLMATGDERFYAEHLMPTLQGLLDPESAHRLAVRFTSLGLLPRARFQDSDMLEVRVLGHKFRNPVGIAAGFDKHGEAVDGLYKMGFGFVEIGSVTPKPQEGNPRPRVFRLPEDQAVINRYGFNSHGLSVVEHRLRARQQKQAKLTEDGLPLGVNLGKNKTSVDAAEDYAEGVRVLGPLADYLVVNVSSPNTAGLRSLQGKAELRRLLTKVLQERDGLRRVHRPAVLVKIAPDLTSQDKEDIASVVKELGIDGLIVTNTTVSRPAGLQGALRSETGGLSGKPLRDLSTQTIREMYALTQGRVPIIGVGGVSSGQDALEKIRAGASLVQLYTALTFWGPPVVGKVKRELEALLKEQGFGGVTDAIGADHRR
Outline: (§1)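 ISRE-Luc HEK cells co-treated with increasing IFN-α concentrations and DMSO or compound (80 µM) for 16 h. Total RNA extracted from 2×10^5 cells with DNase step; qPCR 35 cycles. CT values normalized to RPL13A and unstimulated controls (2^-ΔΔCT), expressed as fold change versus DMSO alone. Three independent experiments; two-way ANOVA with Bonferroni.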

[2] = target: T1, Dihydroorotate dehydrogenase (quinone), mitochondrial; experiment: Inhibition of DHODH in human HEK293 cells transfected with ISRE-luciferase reporter gene assessed as increase in 30 IU/ml IFN-alpha stimulated IFIT3 mRNA expression at 80 uM measured after 16 hrs by RT-qPCR analysis relative to control; outline: as §1
[3] = target: T1, Dihydroorotate dehydrogenase (quinone), mitochondrial; experiment: Inhibition of DHODH in human HEK293 cells transfected with ISRE-luciferase reporter gene assessed as increase in 30 IU/ml IFN-alpha stimulated PKR mRNA expression at 80 uM measured after 16 hrs by RT-qPCR analysis relative to control; outline: as §1
[4] = target: T1, Dihydroorotate dehydrogenase (quinone), mitochondrial; experiment: Inhibition of DHODH in human HEK293 cells transfected with ISRE-luciferase reporter gene assessed as increase in 30 IU/ml IFN-alpha stimulated PML mRNA expression at 80 uM measured after 16 hrs by RT-qPCR analysis relative to control; outline: as §1
[5] = target: T1, Dihydroorotate dehydrogenase (quinone), mitochondrial; experiment: Inhibition of DHODH in human HEK293 cells transfected with ISRE-luciferase reporter gene assessed as increase in 250 IU/ml IFN-alpha stimulated IFITM3 mRNA expression at 80 uM measured after 16 hrs by RT-qPCR analysis relative to control; outline: as §1
[6] = target: T1, Dihydroorotate dehydrogenase (quinone), mitochondrial; experiment: Inhibition of DHODH in human HEK293 cells transfected with ISRE-luciferase reporter gene assessed as increase in 250 IU/ml IFN-alpha stimulated MX2 mRNA expression at 80 uM measured after 16 hrs by RT-qPCR analysis relative to control; outline: as §1
[7] = target: T1, Dihydroorotate dehydrogenase (quinone), mitochondrial; experiment: Inhibition of DHODH in human HEK293 cells transfected with ISRE-luciferase reporter gene assessed as increase in 30 IU/ml IFN-alpha stimulated IFIT1 mRNA expression at 80 uM measured after 16 hrs by RT-qPCR analysis relative to control; outline: as §1
[8] = target: T1, Dihydroorotate dehydrogenase (quinone), mitochondrial; experiment: Inhibition of DHODH in human HEK293 cells transfected with ISRE-luciferase reporter gene assessed as increase in 60 IU/ml IFN-alpha stimulated DDX58 mRNA expression at 80 uM measured after 16 hrs by RT-qPCR analysis relative to control; outline: as §1
[9] = target: T1, Dihydroorotate dehydrogenase (quinone), mitochondrial; experiment: Inhibition of DHODH in human HEK293 cells transfected with ISRE-luciferase reporter gene assessed as increase in 60 IU/ml IFN-alpha stimulated IFIT3 mRNA expression at 80 uM measured after 16 hrs by RT-qPCR analysis relative to control; outline: as §1
[10] = target: T1, Dihydroorotate dehydrogenase (quinone), mitochondrial; experiment: Inhibition of DHODH in human HEK293 cells transfected with ISRE-luciferase reporter gene assessed as increase in 250 IU/ml IFN-alpha stimulated PKR mRNA expression at 80 uM measured after 16 hrs by RT-qPCR analysis relative to control; outline: as §1
[11] = target: T1, Dihydroorotate dehydrogenase (quinone), mitochondrial; experiment: Inhibition of DHODH in human HEK293 cells transfected with ISRE-luciferase reporter gene assessed as increase in 125 IU/ml IFN-alpha stimulated IFIT3 mRNA expression at 80 uM measured after 16 hrs by RT-qPCR analysis relative to control; outline: as §1
[12] = target: T1, Dihydroorotate dehydrogenase (quinone), mitochondrial; experiment: Inhibition of DHODH in human HEK293 cells transfected with ISRE-luciferase reporter gene assessed as increase in 250 IU/ml IFN-alpha stimulated PML mRNA expression at 80 uM measured after 16 hrs by RT-qPCR analysis relative to control; outline: as §1
[13] = target: T1, Dihydroorotate dehydrogenase (quinone), mitochondrial; experiment: Inhibition of DHODH in human HEK293 cells assessed as effect on intracellular purine level measured after 24 hrs by HPLC coupled spectrophotometry
Outline: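 HEK-293 cells plated at 1×10^6 per well, treated 24 h later with compound (80 µM final) or DMSO for 24 h. Pellets deproteinized with 6% perchloric acid, neutralized with Na2CO3, analysed by C18 HPLC at 45°C with ion-pair phosphate/MeOH gradient, detected at 254 nm against reference nucleoside calibration curves. Normalized to viable cell number and DMSO controls.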

[14] = target: T1, Dihydroorotate dehydrogenase (quinone), mitochondrial; experiment: Inhibition of DHODH in human HEK293 cells transfected with ISRE-luciferase reporter gene assessed as increase in INFgamma-stimulated cellular response at 80 uM measured after 24 hrs by luciferase reporter gene assay
Outline: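 ISRE-Luc HEK-293 cells were treated with DMSO or compound at 80 μM, with or without recombinant IFN-γ at 150 IU/ml. Firefly luciferase was read 24 h later with Bright-Glo or Britelite, 0.1 s luminescence. Signal was normalized to DMSO + IFN-γ. Values are means ± SD of three independent experiments; two-tailed t-test.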

[15] = target: T1, Dihydroorotate dehydrogenase (quinone), mitochondrial; experiment: Inhibition of DHODH in human HEK293 cells transfected with ISRE-luciferase reporter gene assessed as increase in 30 IU/ml IFN-alpha stimulated IFIT2 mRNA expression at 80 uM measured after 16 hrs by RT-qPCR analysis relative to control; outline: as §1
[16] = target: T1, Dihydroorotate dehydrogenase (quinone), mitochondrial; experiment: Inhibition of DHODH in human HEK293 cells transfected with ISRE-luciferase reporter gene assessed as increase in 60 IU/ml IFN-alpha stimulated IFIT5 mRNA expression at 80 uM measured after 16 hrs by RT-qPCR analysis relative to control
Outline: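 HEK-293 ISRE-Luc cells (DMEM, 10% FCS, 37°C, 5% CO2) were given increasing IFN-α doses together with DMSO or compound at 80 μM, then harvested at 16 h. RNA was extracted from 2×10^5 cells with DNase treatment. Transcripts were run by qPCR for 35 cycles and normalized to RPL13A and to unstimulated controls by 2^-ΔΔCT. Values are fold change versus DMSO; three independent experiments; two-way ANOVA with Bonferroni.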

[17] = target: T1, Dihydroorotate dehydrogenase (quinone), mitochondrial; experiment: Inhibition of DHODH in human HEK-293 cells transfected with ISRE-luciferase reporter gene assessed as increase in 150 IU/ml IFN-alpha mediated cellular response at 80 uM in presence of AZD6738 ATR inhibitor measured after 24 hrs by luciferase reporter gene assay; conditions: HEK293
Outline: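 ISRE-Luc HEK-293 cells given IFN-α (150 IU/ml) alone or with test compound (80 µM), with or without the MRE11 inhibitor mirin, ATR inhibitor AZD6738, CHK1 inhibitor PF477736 or P300/CBP inhibitor C636. Firefly luciferase read 24 h later, normalized to IFN-α alone. Means ± SD of at least three independent experiments.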

[18] = target: T1, Dihydroorotate dehydrogenase (quinone), mitochondrial; experiment: Inhibition of DHODH in human HEK293 cells assessed as increase in 125 IU/ml IFN-alpha stimulated ISG15 mRNA expression at 80 uM measured after 16 hrs by RT-qPCR analysis relative to control; outline: as §1

fold change (FC) [1]: 4
fold change (FC) [2]: 39
fold change (FC) [3]: 2
fold change (FC) [4]: 3
fold change (FC) [5]: 15
fold change (FC) [6]: 28
fold change (FC) [7]: 51
fold change (FC) [8]: 23
fold change (FC) [9]: 69
fold change (FC) [10]: 4
fold change (FC) [11]: 99
fold change (FC) [12]: 5
Activity [13]: inactive
Activity [14]: Active
fold change (FC) [15]: 26
fold change (FC) [16]: 3
Activity [17]: inactive
fold change (FC) [18]: 200
SMILES: O=C1OC2(CCCCC2)c2ccn(C3CC3)c(=O)c21

From ChEMBL document CHEMBL4680118, “Cerpegin-derived furo[3,4-c]pyridine-3,4(1H,5H)-diones enhance cellular response to interferons by de novo pyrimidine biosynthesis inhibition” (Eur J Med Chem, 2020)
